Screening data (PubChem)
Lipid droplet = modulators of hepatic lipid droplet formation. inhibition, % at 6.5 µM. AML12 mouse hepatocytes, oleate lipid droplets, BODIPY imaging. 0.4% of 240,000 active;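 active means lipid droplet intensity inhibited by at least 50%, with more than 500 cells counted; inconclusive means wells with under 300 cells, treated as cytotoxic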
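Material – AML12 mouse liver cells · Also added – oleate loading, 100 µM · Compound dosing – 6.5 µM single-point dosing · Times – overnight treatment with compound plus oleate · Measured by – fluorescence imaging, 20x objective, two fields per well · Read-out – percent inhibition of filter-corrected integrated lipid droplet intensity per well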
NOD2 RIPK2 PPI = NOD2-RIPK2 protein interaction inhibition | 0.38% of 360,000 active | inhibition, % at 4.98 µM | CHO BLA complementation NOD2-RIPK2, CCF4 ratio | O43353; in the data active means inhibition above about 21%;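 further: 0% = vehicle only and 100% = reference blocker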
SR-BI uptake up = activators of SR-BI mediated HDL lipid uptake | activation, % at 12.5 µM | 0.096% of 320,000 active | CHO ldlA[mSR-BI] cells, DiI-HDL uptake fluorescence, 3 h; 100 = double the neutral-control signal | AID 504775;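 active means mean replicate activation of at least 60% and every replicate at or above 60%; inconclusive means mean or all-replicate condition met, but not both; inactive means mean below 60% and not all replicates reaching 60%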;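 further: 0% = median plate neutral-control signal and 100% = twice that signal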
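System: LDL receptor-deficient CHO ldlA cells overexpressing murine SR-BI | Timing: 3 h uptake period with compound, 37 °C | Medium: HEPES-buffered (25 mM, pH 7.4) F12 plus 0.5% BSA | Dosing: Single-point compound dose | Signal: Bottom-read fluorescence, 550/595 nm | Read-out: Retained DiI signal reflecting DiI-HDL uptake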
SR-BI HDL uptake = blocks mouse SR-BI lipid uptake from DiI-HDL; Q61009; ldlA[mSR-BI] CHO cells, DiI-HDL uptake fluorescence, 3 h; inhibition, % at 12.5 µM; 0.96% of 320,000 active; AID 488896;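 active means mean replicate inhibition of at least 70% and a set share of replicates each scoring 70 or more; inconclusive means meets just one of the two criteria; inactive means fails both criteria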;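 further: 0% = median of neutral control wells and 100% = median of positive control wells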
TLR4-MyD88 BLA = inhibitors of human TLR4-MyD88 binding. inhibition, % at 8.4 µM. O00206+Q99836. 0.18% of 200,000 active. HeLa CL3-4 TLR4/MyD88 BLA complementation, FRET ratio; in the data active means inhibition above about 25%;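 further: 0% = vehicle and 100% = reference inhibitor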
TLR9-MyD88 inh = inhibitors of human TLR9-MyD88 binding; Q9NR96+Q99836; 0.21% of 340,000 active; CHO BLA complementation TLR9-MyD88, CCF4 FRET ratio; inhibition, % at 4.98 µM;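 active means inhibition above the mean over all tested compounds plus 3 SD, cut at about 21% in these data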;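 further: 0% = DMSO only wells and 100% = clavulanate BLA inhibitor control wells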
DiI quench = quenches DiI-HDL fluorescence, an SR-BI assay artifact | shares compounds with SR-BI HDL uptake | cell-free DiI-HDL fluorescence quenching, 30 min | AC50, µM (doses to about 35 µM), without a hit: at the highest dose activity change, negative = quenching | 20% of 470 active;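 active means quenching, a falling signal, with AC50 below a set limit tied to the top valid dose, actives reach about 32 µM in these data; inconclusive means no clear call, values can overlap the other calls; inactive means rising signal, and the rest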
Numbers without * were called inactive; ? = inconclusive; · = no result shown. In the library only some 1.6% were active in any assay of this set; here they are far more common.

SMILES | Lipid droplet | NOD2 RIPK2 PPI | SR-BI uptake up | SR-BI HDL uptake | TLR4-MyD88 BLA | TLR9-MyD88 inh | DiI quench
CCn1c(C(=O)N2CCC(C(=O)NCc3ccc(OC)cc3)CC2)cc2sccc21 | -12 | -3 | -27 | 27 | · | 1 | ·
COc1ccc(NC(=O)CN2C(=O)NC(c3ccccc3)(c3ccccc3)C2=O)cc1 | -6 | -1 | -13 | 13 | · | -3 | ·
COc1ncnc(-c2ccccc2)c1-c1ccccc1 | · | 1 | 3 | -3 | · | 5 | ·
COc1ccc(NC(=O)C2CCN(C(=O)c3ccc(OC)cc3)CC2)cc1 | 18 | -4 | -115 | 115* | -2 | -6 | 0%
C=CCCCCCCCCc1nc(SCC(C)=O)n[nH]1 | -2 | -17 | -11 | 11 | · | 7 | ·
Fc1cccc(Cl)c1C1SCc2nc3ccccc3n21 (stereo unspecified) | · | -2 | · | · | · | · | ·
CCC(CC)NC(=O)C1CCN(c2ccc(S(=O)(=O)N3CCOCC3)cc2[N+](=O)[O-])CC1 | · | 3 | -20 | 20 | · | 3 | ·
COc1ccc(C2/C=C\CN(S(=O)(=O)c3ccc(C)cc3)CC(=O)N2Cc2cccc(F)c2)cc1 (stereo unspecified) | · | -2 | -80 | 80* | · | -1 | 0%
CCC(=O)Nc1ccc(Cl)c(NC(=O)c2cccc(OC)c2)c1 | -5 | -10 | -80 | 80* | 4 | 2 | 2%
COc1ccc([C@H]2/C=C\CN(S(=O)(=O)c3ccc(C)cc3)[C@@H](C)C(=O)N2Cc2ccc(F)cc2)cc1 | · | -3 | -51 | 51 | · | 1 | -2%
CS(=O)(=O)c1ccc2nc(NC(=O)c3ccc(S(=O)(=O)NCC4CCCO4)cc3)sc2c1 (stereo unspecified) | 1 | 1 | 0 | 0 | -9 | -1 | ·
Fc1ccc(C2CC(c3ccco3)=NN2c2ccccc2)cc1 (stereo unspecified) | · | 1 | -5 | 5 | -6 | -2 | ·
CCN(C(=O)COn1nnc2ccc(S(=O)(=O)N(C)C)cc21)C1CCS(=O)(=O)C1 (stereo unspecified) | · | -3 | -21 | 21 | · | -2 | -3%
COCCOc1ccc(C(F)(F)F)cc1NC(=O)c1ccc(F)cc1 | -2 | -8 | -40 | 40 | 6 | -8 | ·
COc1cccc(/C=N/Nc2ccc([N+](=O)[O-])cc2)c1O | 6 | 15 | -35 | 35 | · | 17 | ·
CCOc1ccc(NC(=O)CN2CCN(CC(=O)Nc3cc(OC)cc(OC)c3)CC2)cc1 | -11 | -13 | -81 | 81* | 9 | -7 | -1%
CCOC(=O)C1CCN(C(=O)Cn2cnc3sc(C)c(S(=O)(=O)N4CCC(C)CC4)c3c2=O)CC1 | 23 | -12 | -71 | ? | · | -1 | 1%
O=C(Nc1ccc(N2CCOCC2)cc1)c1cccc(S(=O)(=O)N2CCC(Cc3ccccc3)CC2)c1 | 23 | 4 | -93 | 93* | 3 | -7 | -15%
Cc1cccc(N2CCN(C(=O)COc3ccc4c(C)cc(=O)oc4c3C)CC2)c1C | -6 | 6 | -71 | ? | · | -13 | 4%
O=[N+]([O-])c1ccc(O)c(Nc2c([N+](=O)[O-])ccc3nonc23)c1 | -18 | 14 | -15 | 15 | · | -6 | ·
COc1ccc(OC)c(NC(=O)CCC(=O)N(Cc2ccc(OC)c(OC)c2)c2nccs2)c1 | 1 | -1 | -73 | ? | 3 | 0 | -10%
CNc1nc(-c2ccc3c(c2)CCN3C(=O)c2ccc(F)cc2)cs1 | 9 | -7 | -40 | 40 | 3 | -5 | -16%
CCOC(=O)c1cc(NC(=O)Nc2ccccn2)c(C)nc1C | 12 | -12 | 1 | -1 | 0 | -2 | ·
COc1ccc(OCC(O)Cn2c(Nc3cccc(C)c3)nc3c2c(=O)n(C)c(=O)n3C)cc1 (stereo unspecified) | 2 | -4 | -77 | 77* | -11 | -2 | -10%
COc1ccc(C(=O)N=C2SC3CS(=O)(=O)CC3N2c2ccc(C(C)=O)cc2)cc1 (stereo unspecified) | -9 | 5 | -11 | 11 | · | -7 | ·
SMILES | Lipid droplet | NOD2 RIPK2 PPI | SR-BI uptake up | SR-BI HDL uptake | TLR4-MyD88 BLA | TLR9-MyD88 inh | DiI quench
COc1ccc([C@H]2/C=C\CN(S(=O)(=O)c3cccc4cccnc34)[C@@H](C)C(=O)N2Cc2ccc(F)cc2)cc1 | · | 1 | -6 | 6 | · | -10 | -3%
COc1cccc(N2CCN(C(=O)c3ccccc3SCC(=O)NCc3ccco3)CC2)c1 | · | 0 | -13 | 13 | · | -15 | ·
CC(=O)Nc1cc(NC(C)=O)cc(C(=O)OCC(=O)N(c2ccccc2)C2CCS(=O)(=O)C2)c1 (stereo unspecified) | · | -6 | 12 | -12 | · | -2 | -3%
CC[C@H](C)[C@H](NC(=O)c1ccc(Cl)cc1)C(=O)OCC(=O)c1ccc2c(c1)NC(=O)CO2 | -2 | 3 | -86 | 86* | 12 | 3 | 2%
C[C@H]1CN([C@@H](C)CO)C(=O)Cc2cc(NC(=O)CCC(F)(F)F)ccc2O[C@H]1CN(C)CC1CC1 | · | 0 | 17 | -17 | · | 8 | ·
CCc1cc2cc3c(cc2nc1SCC(=O)OC(C)C)OCO3 | -5 | -5 | -77 | 77* | 0 | 6 | 4%
COc1ccc(C(=O)Nc2ccc(N3CCOCC3)cc2)cc1S(=O)(=O)N1CCCC1 | · | -8 | -64 | 64 | · | 1 | ·
COc1cccc(-c2nnc(SC(C(=O)c3c[nH]c4ccccc34)c3ccccc3)n2C)c1 (stereo unspecified) | 8 | -9 | -75 | 75* | -4 | -10 | 1%
COc1cccc(/C=N/NC(=O)c2ccc(=O)n(C)c2)c1O | 5 | -2 | -25 | 25 | 3 | 0 | ·
Cc1cccc(N2CCN(S(=O)(=O)c3ccc4c(c3)CCCN4C(=O)C3CCC3)CC2)c1C | -17 | -9 | 2 | -2 | · | -5 | ·
C[C@@H]1COc2cc(N3CCC[C@H]3CO)ccc2S(=O)(=O)N1 | · | -8 | · | · | · | · | ·
COC(=O)c1cnc(Oc2ccc(NC(=O)NC(=O)c3c(OC)cccc3OC)cc2)cc1C(F)(F)F | -136 | 0 | -71 | ? | · | 1 | 1%
CCOc1ccc(S(=O)(=O)NCCC(=O)Nc2cccc(C(=O)OC)c2)cc1 | -2 | 2 | · | · | · | -3 | ·
Cc1ccc2oc(-c3cccc(NC(=O)c4cc(-n5cnnc5)ccc4Cl)c3)nc2c1 | -11 | -5 | -76 | 76* | -6 | 2 | 15%
CC(C)C(C(=O)OCC(=O)c1ccc2c(c1)NC(=O)CO2)N1C(=O)c2ccccc2C1=O (stereo unspecified) | 8 | -1 | -23 | 23 | -5 | 7 | -1%
COc1cc(C(=O)N2CCN(CC(O)COc3ccccc3)CC2)cc(OC)c1OC (stereo unspecified) | · | 10 | -7 | 7 | · | 0 | ·
COc1ccc(C2/C=C\CN(S(=O)(=O)c3ccc(C)cc3)CC(=O)N2Cc2ccc(F)cc2)cc1 (stereo unspecified) | -2 | -5 | -86 | 86* | · | 1 | -6%
